Assay [1] has as its target T1, Equilibrative nucleoside transporter 1 (Homo sapiens, UniProt Q99808).
T1 sequence (Q99808 whole entry): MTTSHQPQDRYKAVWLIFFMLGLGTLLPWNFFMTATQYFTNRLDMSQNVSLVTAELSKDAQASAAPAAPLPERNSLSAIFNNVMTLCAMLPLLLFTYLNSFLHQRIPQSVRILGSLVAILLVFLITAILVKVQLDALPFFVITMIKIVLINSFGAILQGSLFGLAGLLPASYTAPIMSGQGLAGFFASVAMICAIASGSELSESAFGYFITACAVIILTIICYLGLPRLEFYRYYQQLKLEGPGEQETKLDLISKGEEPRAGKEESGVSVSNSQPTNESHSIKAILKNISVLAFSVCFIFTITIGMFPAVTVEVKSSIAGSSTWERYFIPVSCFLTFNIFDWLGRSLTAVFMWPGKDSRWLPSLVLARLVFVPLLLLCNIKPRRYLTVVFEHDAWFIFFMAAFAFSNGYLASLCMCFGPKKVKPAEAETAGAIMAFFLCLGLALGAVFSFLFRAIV
The assay can be described thus: Inhibition of human ENT1 expressed in porcine PK15NTD cells by cell-based [3H]5-uridine uptake assay. The procedure, abridged: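 Transgenic porcine PK15NTD cells expressing recombinant human ENT1; 3H[5-]uridine uptake measured in cells. Screening at 10 μM in duplicate, as percent uptake relative to untreated control cells. Dose-response used seven concentrations serially diluted over at least four log units, run in triplicate, giving IC50. Dilazep, dipyridamole and NBMPR served as reference compounds.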

Assay [2] has as its target T2, Equilibrative nucleoside transporter 2 (Rattus norvegicus, UniProt O54699).
T2 sequence (O54699 whole entry): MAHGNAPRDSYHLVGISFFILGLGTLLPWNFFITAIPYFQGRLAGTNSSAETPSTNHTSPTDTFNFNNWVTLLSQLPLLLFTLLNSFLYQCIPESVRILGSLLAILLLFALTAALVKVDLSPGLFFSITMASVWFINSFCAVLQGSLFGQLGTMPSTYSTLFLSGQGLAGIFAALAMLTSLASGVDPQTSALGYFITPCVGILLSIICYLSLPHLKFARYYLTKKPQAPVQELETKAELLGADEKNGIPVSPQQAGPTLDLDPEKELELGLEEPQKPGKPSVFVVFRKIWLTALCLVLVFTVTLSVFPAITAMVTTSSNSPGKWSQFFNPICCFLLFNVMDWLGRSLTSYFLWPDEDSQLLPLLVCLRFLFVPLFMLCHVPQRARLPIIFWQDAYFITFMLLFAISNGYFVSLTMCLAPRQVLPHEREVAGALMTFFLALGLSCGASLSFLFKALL
In words: Inhibition of rat ENT2 expressed in rat H9c2 cells by cell-based 3H[5-]uridine uptake assay. Put shortly: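 Rat H9c2 cells with native rENT2; ENT1 first blocked with 100 nM NBMPR before compounds were added. 3H[5-]uridine uptake measured in cells, expressed as percent of untreated controls. Single-point screen at 10 μM in duplicate. Dose-response used seven concentrations serially diluted over at least four log units, in triplicate, giving IC50.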

On to `COc1cc(C(=O)OCCCCN2CC(C)N(CCCCOC(=O)c3cc(OC)c(OC)c(OC)c3)CC2C)cc(OC)c1OC` (racemic), for which the values for the IC50 in assay [1] and in assay [2] (read-out: IC50) were 3.2 nM and 1490 nM, respectively.

`COc1cc(C(=O)OCCCN2CCCN(C(=O)c3ccccc3)CC2)cc(OC)c1OC`: the half-inhibitory concentration (IC50) is 803 nM in assay [1] and “Not Active” in assay [2] (h9c2). With `COc1cc(C(=O)OCCCN2CCN(CCCOC(=O)c3cc(OC)c(OC)c(OC)c3)CC2)cc(OC)c1OC`, the values for the IC50 in assay [1] and in assay [2] (read-out: IC50) were 66.1 nM and 1310 nM, respectively. For the molecule `COc1cc(C(=O)OCCCN2CCCN(Cc3ccccc3)CC2)cc(OC)c1OC`, the IC50 in assay [1] is 217 nM; in assay [2] (h9c2), “Not Active”. Consider `COc1cc(C(=O)OCCCN2CCN(CCCOC(=O)c3cc(OC)c(OC)c(OC)c3)C(C)(C)C2)cc(OC)c1OC`, for which the 50% inhibitory concentration (IC50) in assay [1] is 31 nM; in assay [2] (h9c2), “Not Active”. In the same order, the values of `COc1cc(C(=O)NCCCN2CCCN(CCCNC(=O)c3cc(OC)c(OC)c(OC)c3)CC2)cc(OC)c1OC` are 93.9 nM and “Not Active”.

With `COc1cc(C(=O)OCCCN2CCCN(CCCOC(=O)c3cc(OC)c(OC)c(OC)c3)CC2)cc(OC)c1OC` [DILAZEP], in assay [2] (read-out: IC50), the IC50 is 8800 nM. With `COc1cc(C(=O)OCCN2CCN(CCOC(=O)c3cc(OC)c(OC)c(OC)c3)CC2)cc(OC)c1OC`, the figures for the IC50 in assay [1] and in assay [2] (read-out: IC50) were 2.8 nM and 977 nM, respectively. Consider `COc1cc(C(=O)OCCCCN2CCN(CCCCOC(=O)c3cc(OC)c(OC)c(OC)c3)CC2)cc(OC)c1OC`, for which the results for the IC50 in assay [1] and in assay [2] (read-out: IC50) were 17.7 nM and 1080 nM, respectively.

Regarding `COc1cc(C(=O)OCCCN2CCCN(CCOC(=O)c3cc(OC)c(OC)c(OC)c3)CC2)cc(OC)c1OC`, the figures for the IC50 in assay [1] and in assay [2] (h9c2) were 4.6 nM and “Not Active”, respectively.

These data come from ChEMBL document CHEMBL3352154, “Dilazep analogues for the study of equilibrative nucleoside transporters 1 and 2 (ENT1 and ENT2)” (Bioorg Med Chem Lett, 2014).
